# Bioassay records deposited in PubChem BioAssay by Broad Institute.
# Pf Dd2 growth: P. falciparum Dd2 growth inhibitors, primary screen, SYBR Green fluorescence, single dose replicates; 2.3% of 94,000 active; 72 h; hits give low values; activity change, % at 10 µM; in the data active = activity change below about -80%; inconclusive = no clear call, values can overlap the other calls
# IDH1 R132H inh: inhibitors of IDH1 R132H reductase, primary screen, biochemical, plate reader, single point. Isocitrate dehydrogenase [NADP] cytoplasmic (Homo sapiens), O75874. diaphorase/resazurin fluorescence, 60 min. inhibition, % at 10 µM. 0.18% of 70,000 active; in the data active = inhibition above about 34%; inconclusive = no clear call, values can overlap the other calls; inactive = below about 11%;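 also: 0% = DMSO and 100% = no enzyme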
# Target sequence (O75874 whole entry R132H): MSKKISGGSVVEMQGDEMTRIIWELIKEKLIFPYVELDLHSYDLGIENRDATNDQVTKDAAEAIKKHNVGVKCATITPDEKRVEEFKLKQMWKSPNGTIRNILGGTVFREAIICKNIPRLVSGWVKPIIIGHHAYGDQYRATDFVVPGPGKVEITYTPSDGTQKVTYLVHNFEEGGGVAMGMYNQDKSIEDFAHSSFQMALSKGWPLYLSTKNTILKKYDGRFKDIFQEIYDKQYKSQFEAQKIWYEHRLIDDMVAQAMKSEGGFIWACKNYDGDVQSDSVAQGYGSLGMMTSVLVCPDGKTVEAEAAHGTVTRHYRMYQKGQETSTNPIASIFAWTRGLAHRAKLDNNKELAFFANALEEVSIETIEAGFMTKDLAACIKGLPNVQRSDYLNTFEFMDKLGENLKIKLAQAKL
# T cruzi growth-1: T. cruzi intracellular proliferation inhibitors, primary screen, cell-based, beta-gal Tulahuen parasites, NIH3T3 host, luminescence | T. cruzi beta-gal in NIH3T3, GalScreen luminescence, 90 h | inhibition, % at 8.34 µM | 5.9% of 77,000 active | AID 624255, 2012;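 active = mean inhibition above about 93%, with at least 55% of replicates each passing it, limit read from the data, passing the limit was not always enough; inconclusive = only one of those two conditions holds; inactive = neither condition holds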
# KDM4C inh: inhibitors of GASC-1 (KDM4C) histone demethylase, primary screen, biochemical, single concentration HTS; Lysine-specific demethylase 4C (Homo sapiens), Q9H3R0; GST-KDM4C 2-372, H3K9me3 peptide, LANCE TR-FRET; inhibition, % at 12.5 µM; 0.15% of 96,000 active;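 active = mean replicate inhibition above about 25%, with at least 55% of replicates also reaching it, limit read from the data, passing the limit was not always enough; inconclusive = only one of those two conditions met; inactive = neither condition met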
#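 System – N-terminal GST-fused human GASC-1 (KDM4C) fragment, residues 2-372 · Input – enzyme final amount 10 nM · Technique – LANCE TR-FRET, Eu antibody, ULight-streptavidin, EDTA, ex 340 nm, em 618/671 nm · Medium – HEPES buffer, pH 7.5, plus ascorbate · Incubation – enzyme reaction 30 min, then detection 60 min, both room temperature · Reagent – H3K9me3 peptide with Fe(II)/2OG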
# T cruzi growth-2: T. cruzi intracellular proliferation inhibitors, confirmation, cell-based, NIH3T3 host, beta-gal parasite, luminescence, cherry-pick; shares compounds with T cruzi growth-1; T. cruzi beta-gal in NIH3T3, GalScreen luminescence, 90 h; 72% of 5,600 active; AID 651739, 2012; inhibition, % at 8.35 µM;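 active = mean replicate inhibition above about 95% and at least 55% of replicates individually reaching it, limit read from the data; inconclusive = only one of the two criteria is met; inactive = neither criterion is met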
# T cruzi growth-3: inhibitors of intracellular T. cruzi replication, confirmation, NIH3T3 host cells, beta-gal parasites, cherry-pick, set 2; 21% of 5,600 active; T. cruzi beta-gal in NIH3T3, GalScreen luminescence, 90 h; shares compounds with T cruzi growth-1; inhibition, % at 2.09 µM;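 active = mean inhibition above about 95%, with at least 55% of replicates also reaching it, limit read from the data; inconclusive = meets just one of the two conditions; inactive = meets neither condition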;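 also: plate controls were neutral control median for no effect and positive control median for full effect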
# NIH3T3 tox: cytotoxicity in mouse NIH/3T3 fibroblasts, confirmation, cytotoxicity control for T. cruzi proliferation inhibitor project, cell-based, cherry-pick, single point. shares compounds with T cruzi growth-1. NIH/3T3 viability, CellTiter-Glo ATP luminescence, 90 h. cytotoxicity (signal decrease), % at 8.35 µM. 14% of 5,600 active. AID 651742, 2012;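 active = mean signal decrease across replicates above about 35% based on untreated-well scatter, with enough replicates individually passing, limit read from the data; inconclusive = no rule stated though some were filed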;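 also: 0% = median of neutral control wells and 100% = median of positive control wells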
# NIH3T3 tox 2: NIH/3T3 fibroblast cytotoxicity, confirmation, cytotoxicity control, cell-based, cherry-pick, single point, set 2. inhibition, % at 24.9 µM. NIH/3T3 viability, CellTiter-Glo ATP luminescence, 90 h. 56% of 5,600 active. AID 651744, 2012. shares compounds with T cruzi growth-1;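 active = mean loss of cell viability signal at or above a set limit, and enough replicates individually reaching it; inconclusive = meets only the mean limit or only the replicate share; inactive = meets neither condition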;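 also: 0% = median of neutral control wells and 100% = median of positive control wells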
# An asterisk follows results filed as active; u = inconclusive; x = not tested or not shown; ! = a repeat was not active. Only some compounds are listed: those with a hit (about 5.9% of all), similar ones and a draw of the others.
SMILES,Pf Dd2 growth,IDH1 R132H inh,T cruzi growth-1,KDM4C inh,T cruzi growth-2,T cruzi growth-3,NIH3T3 tox,NIH3T3 tox 2
C[C@H]1CCCCO[C@H](CN(C)C)[C@@H](C)CN([C@@H](C)CO)C(=O)c2cc(NC(=O)CCCCCC(=O)Nc3ccccc3N)ccc2O1,41,x,97*,-1,102*,17,8,17
C[C@H](CO)N1C[C@H](C)[C@H](CN(C)Cc2ccc(C(F)(F)F)cc2)Oc2ccc(NS(=O)(=O)c3ccccc3)cc2C1=O,0,0,104*,-1,76,70,-9,11
C[C@@H]1CN([C@@H](C)CO)C(=O)c2cc(-c3cncnc3)cnc2O[C@@H]1CN(C)C(=O)Nc1ccc2c(c1)OCO2,58,-1,44,2,x,x,x,x
CC(Oc1ccc(Cl)cc1Cl)C(=O)NC(=S)Nc1cccc(NC(=O)c2cccs2)c1 (stereo unspecified),x,0,x,x,x,x,x,x
C[C@H](CO)N1C[C@H](C)[C@H](CN(C)Cc2ccccc2)Oc2cc(/C=C/c3ccccc3)ccc2S1(=O)=O,-32,0,103*,0,100*,100*,-4,104*
C[C@H]1CN([C@@H](C)CO)C(=O)c2ccccc2-c2ccccc2CO[C@H]1CN(C)S(=O)(=O)c1ccc(C(F)(F)F)cc1,-81*,x,108*,1,105*,55,14,5
COc1ccc(S(=O)(=O)N(C)C[C@@H]2Oc3cc(C#CC4CCCCC4)ccc3S(=O)(=O)N([C@@H](C)CO)C[C@@H]2C)cc1,-84*!,1,111*!,3,92,78,-10,59*
COc1ccc(NC(=O)Nc2ccc3c(c2)C(=O)N([C@H](C)CO)C[C@H](C)[C@H](CN(C)C(=O)Nc2ccc(OC)cc2)OCCCC[C@H](C)O3)cc1,33,x,u,0,103*,22,-4,5
O=C([C@H]1[C@H](CO)[C@H]2Cn3c(cccc3=O)[C@@H]1N2CC1CC1)N1CCc2ccccc2C1,x,x,108*,1,83,40,7,16
C[C@@H]1CCCCO[C@@H](CN(C)Cc2ccc3c(c2)OCO3)[C@H](C)CN([C@H](C)CO)C(=O)c2cc(NC(=O)Cc3ccccc3)ccc2O1,-61,x,63,0,x,x,x,x
C[C@@H]1CN([C@@H](C)CO)C(=O)c2cc(NC(=O)Nc3ccccc3)ccc2O[C@@H](C)CCCCO[C@@H]1CN(C)CC1CCCCC1,-74,0,u,-1,101*,39,3,104*
CN1c2ccc(C#Cc3cccnc3)cc2[C@@H]2[C@@H](CCN2C(=O)C2CCCCC2)[C@H]1CO,-42,x,119*,1,110*,57,41*,42*
CCCC#Cc1ccc2c(c1)O[C@@H](CN(C)Cc1ccccn1)[C@H](C)CN([C@@H](C)CO)S2(=O)=O,x,0,107*,14,96*,90,64*,93*
CCCC#Cc1ccc2c(c1)O[C@@H](CN(C)C(=O)CC1CC1)[C@H](C)CN([C@H](C)CO)S2(=O)=O,-45,1,112*,-2,100*,-21,21,24*
CSc1ccccc1NC(=O)CN(C1CCCCC1)S(=O)(=O)c1ccc(F)cc1,x,0,x,x,x,x,x,x
CCC(=O)N(C)C[C@@H]1Oc2cc(C#CCN(C)C)ccc2S(=O)(=O)N([C@@H](C)CO)C[C@H]1C,2,2,102*,19,102*,80,-6,-7
COc1ccc(C#Cc2ccc([C@H]3[C@@H](CO)N4CCCCN(C(=O)Nc5ccccc5)C[C@@H]34)cc2)cc1,-32,x,125*,-3,111*,114*,12,30*
Cc1ccc(S(=O)(=O)Nc2ccc3c(c2)C(=O)N([C@H](C)CO)C[C@H](C)[C@@H](CN(C)CC2CCCCC2)OCCCC[C@H](C)O3)cc1,-38,x,48,1,x,x,x,x
Cc1ccc(S(=O)(=O)N(C)C[C@H]2Oc3ccc(NC(=O)c4ccncc4)cc3C(=O)N([C@H](C)CO)C[C@H]2C)cc1,23,-3,-17,1,x,x,x,x
O=C(CN1CCN(S(=O)(=O)c2cccc([N+](=O)[O-])c2)CC1)Nc1cc(Cl)ccc1Cl,x,0,x,x,x,x,x,x
CC(C)CC#Cc1ccc2c(c1)O[C@@H](CN(C)Cc1cccnc1)[C@H](C)CN([C@@H](C)CO)S2(=O)=O,x,19,94,0,x,x,x,x
O=S(=O)(Cc1ccccc1)N1CCCCN2[C@H](CO)[C@H](c3ccc(-c4ccc(F)cc4)cc3)[C@@H]2C1,10,x,100*,0,99*,75,27,105*
COc1ccc(C#Cc2ccc([C@@H]3[C@@H](CO)N4CCCCN(C(=O)Nc5ccccc5F)C[C@@H]34)cc2)cc1,-91*,x,127*,-1,99*,114*,-42,51*
C[C@@H]1CN([C@H](C)CO)C(=O)c2ccccc2-c2ccccc2CO[C@@H]1CN(C)S(=O)(=O)c1ccc(C(F)(F)F)cc1,-4,x,83,-2,x,x,x,x
CC(C)C#Cc1ccc([C@H]2[C@@H](CO)N(C(=O)C3CCOCC3)[C@H]2C#N)cc1,-21,0,98*,1,106*,93,-8,-5
C[C@@H]1CCCCO[C@@H](CN(C)C(=O)Nc2ccc(F)cc2)[C@H](C)CN([C@@H](C)CO)C(=O)c2cc(NC(=O)Nc3ccc(C(F)(F)F)cc3)ccc2O1,17,x,95*,0,105*,104*,-7,-31
O=C(Nc1cccc(NS(=O)(=O)c2cccc([N+](=O)[O-])c2)c1)c1cccs1,x,-1,x,x,x,x,x,x
Cc1ccccc1S(=O)(=O)N1CCCCN2[C@H](C1)[C@H](c1ccc(C#CCN(C)C)cc1)[C@@H]2CO,-16,x,98*,5,110*,47,22,83*
CC(C)C#Cc1ccc2c(c1)O[C@H](CN(C)C(=O)C1CCCCC1)[C@@H](C)CN([C@@H](C)CO)S2(=O)=O,-34,x,u,-3,95*,82,7,106*
C[C@H](CO)N1C[C@H](C)[C@@H](CN(C)C(=O)C2CC2)OCc2ccccc2-c2c(n(C)c3ccccc23)C1=O,-22,x,89,1,x,x,x,x
